High-throughput results as filed in PubChem.
This is one part of a sample in which hits are shown more often than they occur.
T cell HTS: modulates CD8 T cell binding to vesicles; response (vesicle binding), % at 7 µM; 2C CD8+ T cell-vesicle binding, flow cytometry; active compounds read low; actives 0.068% (n = 330,000);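 active means response, share of CD8 T cells binding vesicles, and their 90th percentile fluorescence all below set limits, cut at about 80% in these data, passing the limit was not always enough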;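 further: values below 100% mean blocked vesicle binding to the CD8+ T cells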
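Incubation: binding step 1.5 h, 37 °C, antibody labelling 20 min, ice; system: murine 2C transgenic CD8+ T lymphocytes; technique: cytometric PE anti-B7-1 and Alexa647 anti-CD8 signals after 1% paraformaldehyde fixation; also added: QL9-charged Drosophila Ld/ICAM-1/B7-1 vesicles; control set: naked versus QL9-loaded vesicles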
N-glyco inh: blocks N-linked glycosylation in D54 reporter cells; D54 ERlucT glycosylation luciferase reporter, 24 h; percent of 100 nM tunicamycin response; reporter increase, % at 12.5 µM; actives 0.23% (n = 360,000);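 active means mean luciferase reporter signal, scaled so untreated is 0 and the glycosylation-blocking control 100, at or above a set limit in every replicate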;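 further: luciferase carries N-glycosylation sites so blocking glycosylation raises the light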
ALR inh: blocks human ALR sulfhydryl oxidase activity. P55789. purified ALR, DTT oxidation, H2O2 HRP-luminol luminescence. inhibition, % (no concentration beside the values). actives 3.8% (n = 290,000);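 active means mean replicate inhibition above about 79%, with every replicate also reaching it, limit read from the data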
Target sequence (P55789 whole entry, looked up): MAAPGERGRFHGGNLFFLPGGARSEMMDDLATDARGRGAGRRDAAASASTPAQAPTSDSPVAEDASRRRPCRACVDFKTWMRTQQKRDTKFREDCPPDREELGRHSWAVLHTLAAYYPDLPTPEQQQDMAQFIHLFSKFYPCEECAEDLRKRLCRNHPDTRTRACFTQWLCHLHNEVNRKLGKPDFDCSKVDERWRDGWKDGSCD
Of the large screens only hits and unclear results are named; the others gave an inactive call.

C/C(=N\NC(=O)c1cccc(N/N=C(\C)c2ccncc2)c1)c1ccncc1	ALR inh 99
O=c1cc(CSc2nc3ccccc3[nH]2)c2ccccc2[nH]1	ALR inh 91
Cc1ccc(-c2cc(-c3ccccc3)nc(N/N=C/c3cccnc3)n2)cc1	none
COc1ccc(OC)c(/C=N/NC(=O)c2cc3c(OC)cccc3[nH]2)c1	none
CC1CC(C)CN(S(=O)(=O)c2ccc(NC(=O)C3CSC4(C)CCC(=O)N34)cc2)C1 (stereo not given)	none
N#CCC(=O)Nc1ccc(C(=O)NCc2ccccn2)cc1	ALR inh 98.7
COc1ccc(NC2CCCN(C(=O)CCN3CCOCC3)C2)cc1 (stereo not given)	ALR inh 98.7
O=C(N/N=C/c1coc2ccccc2c1=O)c1ccncc1	none
Cc1cccc2[nH]c(CCNC(=O)C3CCC(=O)N(CCc4cccc(F)c4)C3)nc12 (stereo not given)	none
O=C(CSc1nc(=O)n2cc(Cl)ccc2n1)Nc1ccc2c(c1)OCO2	none
Cc1ccc(Cl)cc1N1CCN(C(=O)Cn2ncn3cccc3c2=O)CC1	none
Cc1cc(NC(=O)CSc2cn(C)c3ccccc23)no1	none
C=CCNC(=O)CC(=O)N/N=C/c1cccs1	none
COc1ccccc1N1C(=O)CC(N(O)c2ccccc2)C1=O (stereo not given)	none
Cc1nn(C)c(Cl)c1C(=O)NCC(=O)NCc1ccccc1	none
O=C(NCc1cccnc1)c1cc(C2CCCCN2C(=O)OCCF)on1 (stereo not given)	none (no result: T cell HTS, ALR inh)
CC(C)Oc1ccc(C(=O)Nc2ccccc2N2CCCC2)cc1	ALR inh 98
COc1ccccc1NC(=O)NC1(C(=O)N2CCN(C)CC2)CCCCC1	none
CC(=O)N(c1ccc2oc(=O)sc2c1)S(=O)(=O)c1ccccc1	none
CCCCCOc1ccc(NC2=CC(=O)CCC2)cc1	none
CN(C)S(=O)(=O)c1cccc(NC(=O)CSc2cccc3cccnc23)c1	none
CC1CCCN(C(=O)COc2ccc(Nc3ccccc3)cc2)C1 (stereo not given)	ALR inh 99
COc1ccc(CSc2nc(C)cc(=O)[nH]2)cc1Br	ALR inh 98
CCOC(=O)c1cc2c(=Cc3ccc(N(C)C)cc3)c3ccccc3n2[n+]1C	N-glyco inh 40.2 (no result: T cell HTS, ALR inh)
C=CCN(C(=O)CSc1nc2c(sc3ccccc32)c(=O)n1CCN(CC)CC)c1ccccc1	none (no result: ALR inh)
CN1CCc2c(sc3c2C(=O)NC(c2ccc(-c4ccc(Cl)cc4)o2)N3)C1 (stereo not given)	ALR inh 91
COc1ccc(-c2cn[nH]c2-c2ccc(OCC(=O)NN)cc2O)cc1OC	none
COc1ccccc1C1NC(c2ccccc2OC)C(C)C(=O)C1C (stereo not given)	none (no result: ALR inh)
CCOC(=O)c1oc2c(O)c(O)ccc2c(=O)c1-c1nncn1-c1ccccc1	none (no result: ALR inh)
COc1ccc(-c2cn[nH]c2-c2ccc(OCC(=O)NN)cc2O)cc1	ALR inh 78
O=C(Nc1ccc(N2CCOCC2)cc1)Nc1ccc2nsnc2c1	ALR inh 86
O=C(Nc1ccccc1N1CCCC1)c1cccc(F)c1	ALR inh 99
O=C(c1ccc2ncsc2c1)N1CCN(c2ccc(O)cc2)CC1	ALR inh 99
CN1/C(=C/c2cccc[n+]2CCO)Sc2ccccc21	none
O=C(COc1ncnc2ccccc12)c1ccc2c(c1)OCCO2	none
COCCn1c(SC(C(=O)Nc2cc(C)ccc2OC)c2ccccc2)nnc1-c1ccc(Cl)cc1 (stereo not given)	ALR inh 99
Cc1cc(C)nc(N2CCN(CC(=O)NCc3ccccc3)CC2)n1	none
Cc1cc(NC(=O)COc2ccc3ccccc3c2)no1	none
Cc1ccc(NC(=O)COc2ccc(-n3cnnn3)cc2)cc1C	none
Cc1cc(OCC(=O)NNC(=S)NC(=O)c2ccc(Br)o2)ccc1Cl	ALR inh 87.9 (no result: N-glyco inh)
O=C(NNC(=S)Nc1ccccc1)Nc1ccccc1	none
Cn1cc(CN2CCC(C(=O)NC(c3ccc(-c4ccccc4)cc3)c3cnccn3)CC2)c2ccccc21 (stereo not given)	none (no result: T cell HTS, ALR inh)
O=C1c2ccccc2C(=O)c2c(Nc3ccc(CCO)cc3)ccc(O)c21	none
COc1ccccc1NC(=O)CSc1nc2c(sc3ccccc32)c(=O)n1CCN(C)C	ALR inh 99
Cc1sc2ncnc(NCC3(N4CCOCC4)CCCCC3)c2c1C	none (no result: ALR inh)
CCOC(=O)N/N=C/c1cc(OC)c(O)c(OC)c1	ALR inh 99.2
O=C1N=C(c2ccccc2)C(c2ccccc2)N1 (stereo not given)	ALR inh 99
S=c1[nH]nc(-c2cc(-c3ccccc3)n[nH]2)n1/N=C/c1ccccc1	none
COc1ccc(C(=O)/C=C/c2ccc(OC3CSC3)cc2)cc1OC	none
Cc1nc2ccccn2c1CN(C)C(=O)C1CCC(=O)N(CCc2cccc(F)c2)C1 (stereo not given)	none
N/C(=N\OC(=O)CSc1ccccc1)c1cccc([N+](=O)[O-])c1	none
COc1ccc(N(CC(=O)NCc2ccccc2Cl)S(=O)(=O)c2c(C)n[nH]c2C)cc1	none
CC(=O)CSc1nc2ccccc2s1	ALR inh 98
COc1cccc(C(C2C(=O)CC(C)(C)CC2=O)C2C(=O)CC(C)(C)CC2=O)c1	none (no result: ALR inh)
CCOC(=O)c1c(C)c(C(=O)Nc2ccc(N(C)C)cc2)c(C)n1CC	ALR inh 98.9
Cc1nc(-c2ccc(Cl)cc2)sc1C1(C)CC(c2ccc(F)cc2)=NO1 (stereo not given)	none
C/C(=N\NC(=O)c1cc(O)ccc1O)c1cccc(NC(=O)c2cccc(Cl)c2)c1	ALR inh 90 (no result: N-glyco inh)
Cc1cc(NC(=O)CSCC(=O)N2CCN(c3cccc(C(F)(F)F)c3)CC2)no1	none
NC(=O)c1sc2nnc(-c3ccccc3)c(-c3ccccc3)c2c1N	none
S=c1[nH]c(-c2ccccc2)cn1/N=C/c1cccs1	none
Cc1ccc(NC(=S)NNC(=O)c2nn(C)c(C)c2Cl)cc1	ALR inh 89.6
O=S(=O)(CCSc1nc2ccccc2s1)c1nc2ccccc2s1	none
Cc1nc(-c2ccc(S(=O)(=O)NCc3cccnc3)s2)cs1	none
CC(=O)Nc1ccc(SCCN2CC[C@@H](O)CCC2=O)cc1	none
CN(C)C1(CNC(=S)Nc2ccccc2C(F)(F)F)CCCCC1	none (no result: ALR inh)
CCSc1nnc(NC(=O)c2cccc(S(=O)(=O)N(C)c3ccc(C)cc3)c2)s1	ALR inh 97.5
CCCCOC(=O)Nc1ccc(N2CCCCC2)cc1	ALR inh 78.3
CC(=O)c1cnc(Oc2cc(Cl)ccc2Cl)nc1C	none
CN(C)c1ccc(/C(=N\O)C(F)(F)F)cc1	ALR inh 98
CCOc1ccc(C(=O)N2CCC3(CC2)NCCc2[nH]cnc23)cc1OCC	none
Nc1cc(=O)[nH]c(SCc2ccccc2Cl)n1	none
COc1ccc(C2C3=C(CC(C)(C)CC3=O)Nc3cc4c(cc32)OCO4)cc1 (stereo not given)	ALR inh inconclusive
